Measurements published in ChEMBL document CHEMBL4406852, “Combating fluconazole-resistant fungi with novel β-azole-phenylacetone derivatives” (Eur J Med Chem, 2019).
Values after ≈ are worked out from the molar mass of the structure shown.

What was measured:
Type in all cases: functional
Candida albicans [1] = test: Antifungal activity against fluconazole-resistant Candida albicans 17 assessed as reduction in fungal growth incubated for 24 hrs by serial dilution method; conditions: Candida albicans, 17, 24 h
Summary of the method: (§1)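 Fluconazole-resistant C. albicans clinical isolates (17# and CaR from AIDS patients; 632, 901, 904 from clinic) tested by CLSI broth dilution MIC in RPMI 1640 buffered to pH 7.0 with MOPS. Compounds dissolved in DMSO, serially diluted to final 0.03–16 or 0.125–64 μg/mL; inoculum 1–5 × 10^3 CFU/mL; 35 °C, 24 h. MIC = lowest concentration inhibiting visible growth; fluconazole and itraconazole as controls.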

Candida albicans [2] = test: Antifungal activity against Candida albicans SC5314 assessed as reduction in fungal growth incubated for 24 hrs by serial dilution method; conditions: SC5314, 24 h
Summary of the method: (§2)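 MIC by CLSI broth microdilution in RPMI 1640 buffered to pH 7.0 with MOPS. Compounds dissolved in DMSO and serially diluted to final 0.03–16 or 0.125–64 µg/mL. Inoculum 1–5 × 10^3 CFU/mL. Incubation 35 °C, 24 h. Drug-free growth and fungus-free blank controls. MIC is the lowest concentration preventing visible growth.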

Candida albicans [3] = test: Antifungal activity against fluconazole-resistant Candida albicans 901 assessed as reduction in fungal growth incubated for 24 hrs by serial dilution method; conditions: Candida albicans, 901, 24 h; summary of the method: as §1
Candida albicans [4] = test: Antifungal activity against fluconazole-resistant Candida albicans 904 assessed as reduction in fungal growth incubated for 24 hrs by serial dilution method; conditions: Candida albicans, 904, 24 h; summary of the method: as §1
Candida albicans [5] = test: Antifungal activity against fluconazole-resistant Candida albicans CaR assessed as reduction in fungal growth incubated for 24 hrs by serial dilution method; summary of the method: as §1
Candida albicans [6] = test: Antifungal activity against Candida albicans GIM 2.194 assessed as reduction in fungal growth incubated for 24 hrs by serial dilution method; conditions: GIM 2.194, 24 h; summary of the method: as §2
Candida tropicalis = test: Antifungal activity against Candida tropicalis GIM 2.183 assessed as reduction in fungal growth incubated for 24 hrs by serial dilution method; conditions: GIM 2.183, 24 h; summary of the method: as §2
Candida parapsilosis = test: Antifungal activity against Candida parapsilosis GIM 2.190 assessed as reduction in fungal growth incubated for 24 hrs by serial dilution method; conditions: Lodderomyces parapsilosis, GIM 2.190, 24 h; summary of the method: as §2
Candida albicans [7] = test: Antifungal activity against fluconazole-resistant Candida albicans 632 assessed as reduction in fungal growth incubated for 24 hrs by serial dilution method; conditions: Candida albicans, 632, 24 h; summary of the method: as §1
Nakaseomyces glabratus = test: Antifungal activity against Candida glabrata assessed as reduction in fungal growth incubated for 24 hrs by serial dilution method; summary of the method: as §2

SMILES	MIC (Candida albicans [1]) [µg/mL]	MIC (Candida albicans [2]) [µg/mL]	MIC (Candida albicans [3]) [µg/mL]	MIC (Candida albicans [4]) [µg/mL]	MIC (Candida albicans [5]) [µg/mL]	MIC (Candida albicans [6]) [µg/mL]	MIC (Candida tropicalis) [µg/mL]	MIC (Candida parapsilosis) [µg/mL]	MIC (Candida albicans [7]) [µg/mL]	MIC (Nakaseomyces glabratus) [µg/mL]
O=C(NC(Cn1ccnc1)C(=O)c1ccccc1F)c1ccc(-c2ccccc2)c(F)c1 (stereo not given)	> 64	0.5 (≈ 1.16 µM)	0.25 (≈ 0.579 µM)	0.25 (≈ 0.579 µM)	> 64	0.5 (≈ 1.16 µM)	4 (≈ 9.27 µM)	2 (≈ 4.64 µM)	1 (≈ 2.32 µM)	> 64
O=C(NC(Cn1ccnc1)C(=O)c1cccc(F)c1)c1ccc(-c2ccccc2)cc1 (stereo not given)	> 64	0.06 (≈ 0.145 µM)	0.25 (≈ 0.605 µM)	0.5 (≈ 1.21 µM)	> 64	0.125 (≈ 0.302 µM)	0.25 (≈ 0.605 µM)	0.5 (≈ 1.21 µM)	1 (≈ 2.42 µM)	1 (≈ 2.42 µM)
O=C(NC(Cn1ccnc1)C(=O)c1cccc(Cl)c1)c1ccc(-c2ccccc2)cc1F (stereo not given)	> 64	0.06 (≈ 0.134 µM)	> 64	> 64	> 64	0.125 (≈ 0.279 µM)	0.03 (≈ 0.067 µM)	0.125 (≈ 0.279 µM)	> 64	0.25 (≈ 0.558 µM)
Cc1cc(-c2ccccc2)ccc1C(=O)NC(Cn1ccnc1)C(=O)c1ccccc1 (stereo not given)		> 16				> 16	> 16	> 64		> 64
O=C(NC(Cn1ccnc1)C(=O)c1ccccc1)c1ccc(-c2cccc(F)c2)cc1 (stereo not given)		0.25 (≈ 0.605 µM)				0.5 (≈ 1.21 µM)	0.125 (≈ 0.302 µM)	1 (≈ 2.42 µM)		> 64
Cc1cccc(-c2ccc(C(=O)NC(Cn3ccnc3)C(=O)c3ccccc3)cc2)c1 (stereo not given)		> 16				> 16	> 16	> 64		> 64
CCC(C)n1ncn(-c2ccc(N3CCN(c4ccc(OCC5COC(Cn6cncn6)(c6ccc(Cl)cc6Cl)O5)cc4)CC3)cc2)c1=O (stereo not given) [ITRACONAZOLE]	0.25 (≈ 0.354 µM)	0.03 (≈ 0.0425 µM)	> 64	> 64	0.25 (≈ 0.354 µM)	0.03 (≈ 0.0425 µM)	0.03 (≈ 0.0425 µM)	0.125 (≈ 0.177 µM)	> 64	0.125 (≈ 0.177 µM)
O=C(NC(Cn1ccnc1)C(=O)c1ccccc1)c1ccc(-c2ccccc2Cl)cc1 (stereo not given)		2 (≈ 4.65 µM)				> 16	> 16	> 64		4 (≈ 9.3 µM)
O=C(NC(Cn1ccnc1)C(=O)c1ccc(F)cc1)c1ccc(-c2ccccc2)cc1 (stereo not given)	> 64	0.06 (≈ 0.145 µM)	1 (≈ 2.42 µM)	2 (≈ 4.84 µM)	> 64	0.25 (≈ 0.605 µM)	0.25 (≈ 0.605 µM)	0.25 (≈ 0.605 µM)	2 (≈ 4.84 µM)	0.5 (≈ 1.21 µM)
O=C(NC(Cn1ccnc1)C(=O)c1ccccc1)c1ccc(-c2ccccc2)c(Cl)c1 (stereo not given)		> 16				> 16	> 16	> 64		> 64
O=C(NC(Cn1ccnc1)C(=O)c1ccccc1)c1ccc(-c2ccccc2)c(F)c1 (stereo not given)	> 64	0.06 (≈ 0.145 µM)	0.25 (≈ 0.605 µM)	2 (≈ 4.84 µM)	> 64	0.125 (≈ 0.302 µM)	0.06 (≈ 0.145 µM)	0.125 (≈ 0.302 µM)	2 (≈ 4.84 µM)	0.25 (≈ 0.605 µM)
O=C(NC(Cn1ccnc1)C(=O)c1ccccc1)c1ccc(-c2ccccc2)cc1F (stereo not given)	2 (≈ 4.84 µM)	0.125 (≈ 0.302 µM)	> 64	8 (≈ 19.3 µM)	4 (≈ 9.67 µM)	0.25 (≈ 0.605 µM)	0.06 (≈ 0.145 µM)	0.125 (≈ 0.302 µM)	32 (≈ 77.4 µM)	0.5 (≈ 1.21 µM)
O=C(NC(Cn1ccnc1)C(=O)c1cccc(F)c1)c1ccc(-c2ccccc2)cc1F (stereo not given)	4 (≈ 9.27 µM)	0.125 (≈ 0.29 µM)	2 (≈ 4.64 µM)	32 (≈ 74.2 µM)	2 (≈ 4.64 µM)	0.5 (≈ 1.16 µM)	0.5 (≈ 1.16 µM)	0.5 (≈ 1.16 µM)	> 64	2 (≈ 4.64 µM)
O=C(NC(Cn1ccnc1)C(=O)c1ccccc1)c1ccc(-c2ccccc2F)cc1 (stereo not given)		0.5 (≈ 1.21 µM)				1 (≈ 2.42 µM)	0.25 (≈ 0.605 µM)	2 (≈ 4.84 µM)		1 (≈ 2.42 µM)
O=C(NC(Cn1ccnc1)C(=O)c1ccccc1F)c1ccc(-c2ccccc2)cc1F (stereo not given)	8 (≈ 18.5 µM)	0.5 (≈ 1.16 µM)	> 64	2 (≈ 4.64 µM)	4 (≈ 9.27 µM)	1 (≈ 2.32 µM)	1 (≈ 2.32 µM)	1 (≈ 2.32 µM)	8 (≈ 18.5 µM)	> 64
